Compounds with a hit are over-represented: about 1.8% of the library has one in this group of screens.
HKDC1 inh – inhibitors of human hexokinase HKDC1; recombinant HKDC1, G6PDH/diaphorase resazurin coupled fluorescence; AID 493160; hit rate 0.16% among 340,000; inhibition, % at 20 µM;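 active = inhibition above about 35% when tested at 20 µM, limit read from the data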;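 also: plate controls were DMSO wells with enzyme for no effect and DMSO wells lacking enzyme for full effect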
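Assay system: in-house recombinant HK5 (HKDC1) enzyme. Input: HKDC1 at 5 µg/mL. Medium: Tris pH 8.0 buffer with MgCl2, Tween-20, BSA, BME. Dosing: single 20 µM dose. Schedule: 90 min reaction incubation at room temperature, dark. Signal: resazurin-to-resorufin fluorescence via G6PDH and diaphorase coupling, 525/613 nm. Controls: DMSO-enzyme wells negative, buffer-substituted wells positive.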
LMPTP block – blocks human LMPTP phosphatase; recombinant LMPTP-A, OMFP fluorogenic substrate, fluorescence intensity; inhibition, % at 20 µM; hit rate 0.22% among 360,000; AID 651560;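 active = compounds that cut the enzyme signal by at least half of the control window in the single-dose screen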;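 also: plate controls were DMSO wells with enzyme plus substrate for no effect and substrate without enzyme for full effect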
Target sequence (P24666 whole entry, looked up): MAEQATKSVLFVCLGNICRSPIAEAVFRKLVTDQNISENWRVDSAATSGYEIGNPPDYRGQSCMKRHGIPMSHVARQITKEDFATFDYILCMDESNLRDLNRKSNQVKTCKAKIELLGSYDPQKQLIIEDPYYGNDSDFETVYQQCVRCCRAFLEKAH
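test system = LMPTP-A | amount = 0.625 nM LMPTP-A final | reagent = fluorogenic phosphatase substrate OMFP at 400 µM final | incubation = 50 min at room temperature | benchmarks = no-enzyme low control, uninhibited high control | medium = Bis-Tris pH 6.0, DTT, detergent | signal = fluorescence intensity of OMFP turnover product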
STEP block – STEP (human) phosphatase inhibition. recombinant STEP, OMFP fluorogenic substrate, fluorescence. inhibition, % at 20 µM. P54829. hit rate 0.25% among 360,000;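 active = inhibition at 20 µM, scaled per plate between control wells, above about 37%, limit read from the data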;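 also: 0% = DMSO with enzyme and substrate and 100% = substrate only without enzyme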
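Material: STEP (striatal-enriched tyrosine phosphatase) enzyme, cell-free; Compound dosing: 20 µM single dose in 1% DMSO; Technique: fluorescence read at 480 nm ex / 540 nm em; Times: reaction 20 min, ambient temperature; Medium: 50 mM Bis-Tris pH 6.0 with 2.5 mM DTT and 0.005% Tween 20; Also added: OMFP at 25 µM.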
DNMT1 block – inhibitors of human DNMT1 | hit rate 0.83% among 360,000 | inhibition (reported as % activation of signal), % at 10 µM | DNMT1 molecular beacon, Hinp1I cleavage, fluorescence | P26358; in the data active = inhibition above about 50%
Scp-1 inhibitor – Scp-1 (human) phosphatase inhibition. Q9GZU7. Recombinant Scp1, phosphopeptide, malachite green phosphate absorbance. inhibition, % at 20 µM. hit rate 0.88% among 340,000. AID 493091;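 active = inhibition above about 50% at 20 µM, limit read from the data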;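 also: plate controls were DMSO wells with enzyme for no effect and wells lacking enzyme for full effect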
Target sequence (Q9GZU7 76-261 limits assumed): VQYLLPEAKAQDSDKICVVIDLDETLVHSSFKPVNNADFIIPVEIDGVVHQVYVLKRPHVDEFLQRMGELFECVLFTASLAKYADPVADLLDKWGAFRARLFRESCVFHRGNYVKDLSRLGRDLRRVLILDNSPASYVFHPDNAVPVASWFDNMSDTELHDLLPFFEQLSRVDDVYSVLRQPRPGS
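Assay system: SCP-1 catalytic fragment, aa 76-261 | Buffer or medium: Tris acetate buffer pH 5.5 with MgCl2 and Tween-20 | Compound: One concentration, 20 µM, with 1.0% DMSO | Also added: Phospho 17-mer peptide substrate | Signal: Absorbance at 630 nm | Incubation: 45 min enzyme reaction at room temperature | Measure: % inhibition of SCP-1 phosphate liberation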
SUMO1 PPI mod – modulators of human SUMO1-mediated protein-protein interactions; hit rate 0.33% among 360,000; AID 602429; P63165; SUMO1 binding to a labelled peptide, TR-FRET, 1 h; inhibition, % at 20 µM; in the data active = inhibition above about 37%
Target sequence (P63165 whole entry, looked up): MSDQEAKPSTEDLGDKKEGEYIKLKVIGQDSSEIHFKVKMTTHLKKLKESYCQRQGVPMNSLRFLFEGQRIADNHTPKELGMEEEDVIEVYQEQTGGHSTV
HKDC1 act conf – confirmation of human HKDC1 activators; shares compounds with HKDC1 inh; recombinant HKDC1, G6PDH/diaphorase resazurin fluorescence; stronger effect = lower value; inhibition, % at 20 µM; hit rate 14% among 740; AID 504708;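 active = inhibition at or below a set negative limit, negative inhibition meaning the enzyme was activated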
Starred values were filed as active, the others as inactive.

`Nc1nc(-c2cccc(Br)c2)cs1` gave HKDC1 inh -65, LMPTP block 0, STEP block 0, DNMT1 block -14, Scp-1 inhibitor -4, SUMO1 PPI mod -9 and HKDC1 act conf -41*.
Screening Cc1cccc(NC(=O)CSc2nc(N)c(NC(=O)c3ccccc3F)c(=O)[nH]2)c1 returned HKDC1 inh 8, LMPTP block 0, STEP block -1, DNMT1 block 1, Scp-1 inhibitor -2 and SUMO1 PPI mod 11.
Screening NC(=O)[C@H]1CC2(CC(c3cccc(NC(=O)[C@H]4CCC(=O)N4)c3)=NO2)CN1C(=O)c1ccccc1 (some centres undefined) returned HKDC1 inh 39*, LMPTP block 2, STEP block -1, DNMT1 block 0, Scp-1 inhibitor 2, SUMO1 PPI mod 23 and HKDC1 act conf 28.
Screening O=Cc1[nH]c2ccccc2c1N(C(=O)CCl)c1ccccc1 returned HKDC1 inh 35*, LMPTP block 0, STEP block 3, DNMT1 block 11, Scp-1 inhibitor -4, SUMO1 PPI mod -6 and HKDC1 act conf 34.
Screening O=C(OCC(=O)N1CCN(C(=O)c2ccco2)CC1)c1cc(-c2ccccc2)nc2ccccc12 returned HKDC1 inh 37*, LMPTP block -2, STEP block 1, DNMT1 block -6, Scp-1 inhibitor 0, SUMO1 PPI mod -15 and HKDC1 act conf -23.
CCCCCCn1c(=O)n2n(c1=O)[C@@H]1CN(S(=O)(=O)c3ccc(C)cc3)C[C@]1(O)[C@@H](OC(=O)NCc1ccc(OC)c(OC)c1)C2 was read as LMPTP block 3, STEP block 1, DNMT1 block 9 and SUMO1 PPI mod -1.
For Cc1cccc(C)c1NC(=S)N(CCN(C)C)C(C)c1ccccn1 (centres undefined) the results were HKDC1 inh 3, LMPTP block -4, STEP block -2, DNMT1 block 0, Scp-1 inhibitor 2 and SUMO1 PPI mod 2.
`CC1CCC(NC(=O)c2cccc(S(=O)(=O)N3CCN(c4ccc(F)cc4)CC3)c2)CC1` (centres undefined) gave HKDC1 inh -6, LMPTP block 1, STEP block -3, DNMT1 block 1, Scp-1 inhibitor -6 and SUMO1 PPI mod 1.
`COc1cccc2c1C(=O)C=C(C)C2=O` gave HKDC1 inh -43, LMPTP block -1, STEP block 4, DNMT1 block -17, Scp-1 inhibitor -10, SUMO1 PPI mod -14 and HKDC1 act conf -31.
Screening Fc1ccc(N=C2NN=C(c3cc(F)ccc3F)CS2)cc1 returned HKDC1 inh -218, LMPTP block 3, STEP block 0, DNMT1 block -28, Scp-1 inhibitor -12, SUMO1 PPI mod -3 and HKDC1 act conf -132*.
`O=C(c1ccc(Br)cc1)N1CCC2(CC1)NCCc1[nH]cnc12` gave HKDC1 inh 0, LMPTP block -1, STEP block 4, DNMT1 block -1, Scp-1 inhibitor -11 and SUMO1 PPI mod -1.
`COC(=O)c1cccc(NS(=O)(=O)c2cccs2)c1C` gave HKDC1 inh -9, LMPTP block 0, STEP block -1, DNMT1 block 4, Scp-1 inhibitor -5 and SUMO1 PPI mod 3.
COc1ccc(C=NNc2ccc([N+](=O)[O-])cc2S(=O)(=O)Nc2ccccc2C(=O)O)cc1OC was read as HKDC1 inh 6, LMPTP block 2, STEP block -3, DNMT1 block -22, Scp-1 inhibitor -4 and SUMO1 PPI mod 3.
Screening Cc1ccsc1C1NC(=O)c2ccccc2N1 (centres undefined) returned HKDC1 inh -7, LMPTP block -1, STEP block -2, DNMT1 block 1, Scp-1 inhibitor -12 and SUMO1 PPI mod 3.
For COC(=O)c1ccc2c(c1)C(C)(C)C(/C=C/c1ccccc1O)=[N+]2C the results were HKDC1 inh 38*, LMPTP block 6, STEP block -6, DNMT1 block -17, Scp-1 inhibitor 99*, SUMO1 PPI mod -11 and HKDC1 act conf 7.
COc1ccc(S(=O)(=O)NC(=O)C2(C)CCN2C(=O)C2CCCCC2)cc1OC (centres undefined) was read as LMPTP block -3, STEP block 0, DNMT1 block -1 and SUMO1 PPI mod 2.
`O=S(=O)(c1cccc(COc2ccc(Cl)cc2Cl)c1)N1CCOCC1` gave HKDC1 inh 39*, LMPTP block 4, STEP block -1, DNMT1 block -1, Scp-1 inhibitor -12, SUMO1 PPI mod 5 and HKDC1 act conf -37.
Screening O=C(NCC1CC1)c1csc([C@@H]2O[C@H](CO)[C@H](O)[C@H](O)[C@H]2O)n1 returned LMPTP block 2, STEP block -2, DNMT1 block 4 and SUMO1 PPI mod -1.
For COc1cc(C2c3c([nH]c(=O)[nH]c3=O)Nc3ccc4ccccc4c32)cc(OC)c1OC (centres undefined) the results were HKDC1 inh 37*, LMPTP block 2, STEP block 3, DNMT1 block 0, Scp-1 inhibitor -1, SUMO1 PPI mod 1 and HKDC1 act conf 44.
`CC(C)(C)c1cc2nc(NCCOc3ccccc3)ccn2n1` gave LMPTP block -1, STEP block 0, DNMT1 block 5 and SUMO1 PPI mod 4.
Screening CCOC(=O)C1=C(Cc2ccc(Cl)cc2)C(=O)c2ccccc2C1=O returned HKDC1 inh 60*, LMPTP block 3, STEP block -3, DNMT1 block -19, Scp-1 inhibitor -13, SUMO1 PPI mod 19 and HKDC1 act conf 39.
Cc1ccc(S(=O)(=O)/N=C2\C=C(Nc3cccc(C(=O)O)c3)C(=O)c3ccccc32)cc1 was read as HKDC1 inh 45*, LMPTP block 8, STEP block 3, DNMT1 block 60*, Scp-1 inhibitor -7, SUMO1 PPI mod 39 and HKDC1 act conf 80.
`O=C(O)c1[nH]c2ccccc2c1C(c1cc(Cl)cc([N+](=O)[O-])c1O)c1c(C(=O)O)[nH]c2ccccc12` gave HKDC1 inh 38*, LMPTP block 1, STEP block -5, DNMT1 block 10, Scp-1 inhibitor -2, SUMO1 PPI mod 4 and HKDC1 act conf 32.
CC(C)c1ncc(CO)n1Cc1c(Cl)cccc1Cl was read as LMPTP block 2, STEP block 0, DNMT1 block 2 and SUMO1 PPI mod -6.
`CC(=O)NC(Cc1ccccc1F)C(=O)NC1CCN(C(=O)NCc2ccccc2)CC1` (centres undefined) gave HKDC1 inh 0, LMPTP block -1, STEP block 1, DNMT1 block 1, Scp-1 inhibitor -7 and SUMO1 PPI mod 4.

Screens as filed in PubChem.
